The entries come from a sample that favours hits as a whole.
LANA-nucl inh: inhibitors of KSHV LANA-nucleosome binding, primary screen, biochemical, fluorescence polarization, FITC-LANA1-23, chicken nucleosomes; FITC-LANA1-23 / chicken nucleosome fluorescence polarization; stronger effect = lower value; z-score (test concentration not listed); 51,000 tested, 0.3% active;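 active = both repeat wells score below -2 in polarization z-score versus plate sample wells, excluding overly bright wells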
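System – purified chicken nucleosomes with FITC-labelled LANA N-terminal peptide (1-23) · Amount – 240 nM purified chicken nucleosomes (480 nM peptide binding sites), final · Also added – 50 nM FITC-LANA1-23 probe · Medium – TEN-BT buffer, pH 7.5 · Incubation – compound with peptide–nucleosome mix 10–45 min at room temperature · Detection – fluorescence polarization, ex 480 nm, em 535 nm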
Ab BasE inh: BasE siderophore enzyme inhibitors, primary screen, biochemical, Acinetobacter baumannii ATCC 17978, fluorescence polarization; purified BasE, fluorescence polarization binding displacement; inhibition, % (test concentration not listed); 84,000 tested, 0.1% active; in the data active = inhibition above about 25%, passing the limit was not always enough;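 note: 0% = negative plate control signal and 100% = positive plate control signal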
Active calls of the source: *; ! = repeats disagree.

Screening Nc1ccc(N2CCOCC2)c(N)c1 returned LANA-nucl inh 2.5 and Ab BasE inh 37*.
O=C(OCc1cn2ccccc2n1)c1ccc2c(c1)C(=O)N(Cc1ccco1)C2=O was read as Ab BasE inh 0.
Screening CCCCNC(=O)c1ccc2c(c1)NC(=O)C(C)N2 (stereo unspecified) returned LANA-nucl inh -3.2* and Ab BasE inh -6.
C=CCN1C(=O)NC(=O)/C(=C\c2cn(Cc3ccccc3)c3ccccc23)C1=O was read as Ab BasE inh 4.
Screening N#Cc1c(NCc2ccccc2)ncc2c1Nc1ccccc1C2 returned LANA-nucl inh -3.3* and Ab BasE inh -1.
`O=C(Nc1ccc(N2CCOCC2)cc1)Nc1ccc2nc(-c3ccco3)c(-c3ccco3)nc2c1` gave LANA-nucl inh -0.67 and Ab BasE inh 3.
`N#Cc1c(=O)n(O)c2ccccc2[n+]1[O-]` gave LANA-nucl inh -13* and Ab BasE inh 2.
Screening O=C(Nc1ccc2c(c1)oc1ccccc12)C1CCCO1 (stereo unspecified) returned LANA-nucl inh -0.43 and Ab BasE inh 0.
For Cc1ccccc1/C=N/NC(N)=S the results were LANA-nucl inh -0.91 and Ab BasE inh 1.
N#C/C(=C/c1ccc(-c2ccc(S(N)(=O)=O)cc2)o1)C(=O)Nc1cc(Cl)ccc1Cl was read as LANA-nucl inh -5.7* and Ab BasE inh 30.
Screening O=c1[nH]c(O)c(C=Nc2nc3ccccc3nc2N2CCCC2)c(=O)[nH]1 returned Ab BasE inh 12.
For Cc1oc(-c2ccccc2)nc1C(=O)OCc1cc(=O)n2ccsc2n1 the results were Ab BasE inh -2.
Screening Cc1ccc2c(c1)c1c3c(nccn32)CCC1 returned LANA-nucl inh -3.2* and Ab BasE inh 10.
For Cc1ccc(CNC(=O)c2noc(C)c2Cn2nc(C)cc2C)cc1 the results were LANA-nucl inh 0.26 and Ab BasE inh 0.
`CC1(C)CC(=O)c2cc(C#N)c(SCc3ccccc3)nc2C1` gave Ab BasE inh -4.
`COc1ccccc1-c1nnc(SCC2CNC(=O)O2)n1-c1ccccc1` (stereo unspecified) gave Ab BasE inh 1.
Screening N#Cc1ccc(CSc2nc(-c3cccs3)c(-c3cccs3)[nH]2)cc1 returned Ab BasE inh 1.
Screening Cc1ccccc1NC(=O)NC(C)(C)CC(C)(C)C returned LANA-nucl inh -0.068 and Ab BasE inh 1.
For COc1ccc(C(=O)Nc2cccc3ncccc23)cc1OC the results were Ab BasE inh -1.
`CCOC(=O)c1cc(-c2ccc(/C=C(\C#N)C(N)=C(C#N)C#N)o2)ccc1Cl` gave LANA-nucl inh -4.5* and Ab BasE inh 6.
For CCN(CC)CCCC(C)Nc1c2ccc(Cl)cc2nc2ccc(OC)cc12 (stereo unspecified) the results were LANA-nucl inh -2.3*! and Ab BasE inh 51.
Screening CC(=O)N/N=C/c1cc(C(C)C)cc(/C=N/NC(C)=O)c1O returned LANA-nucl inh -3.9* and Ab BasE inh 20.
Screening Nc1ccc2c(c1)CCC2=O returned LANA-nucl inh 0.82 and Ab BasE inh 2.
Screening COc1ccc(/C=C2\SC(=S)N(CC(=O)Nc3ccccc3)C2=O)cc1 returned Ab BasE inh 1.
For N#CC(C#N)=C(N)/C(C#N)=C\c1ccc(-c2ccccc2)o1 the results were LANA-nucl inh -0.11 and Ab BasE inh 1.
CCCn1c(N)c(C(=O)COC(=O)c2cc(-c3ccc(C)o3)nc3ccccc23)c(=O)[nH]c1=O was read as Ab BasE inh 0.
Cc1c(CSC(=N)N)c(C)c(CSC(=N)N)c(C)c1CSC(=N)N was read as LANA-nucl inh -2.9* and Ab BasE inh -3.
COc1ccc(C(=O)COC(=O)C2Cc3ccccc3CN2S(C)(=O)=O)cc1 (stereo unspecified) was read as Ab BasE inh -1.
CCCCSC1=C(C#N)C(=O)NC(CO)S1 (stereo unspecified) was read as LANA-nucl inh -0.75 and Ab BasE inh 0.
Cn1nc(-c2ccccc2)ccc1=O was read as LANA-nucl inh -0.68 and Ab BasE inh 3.
For O=C(CSc1ncnc2sccc12)N1CCC(c2nc3ccccc3o2)CC1 the results were Ab BasE inh 0.
For O=C(/C=C/c1ccccc1)Nc1ccc(O)cc1 the results were Ab BasE inh 20.
For O=C(CSC1=NS(=O)(=O)c2cc(F)ccc2N1)NC1CCCC1 the results were LANA-nucl inh 0.59 and Ab BasE inh 3.
Screening Brc1ccc(OCCn2cnc3ccccc32)cc1 returned LANA-nucl inh 0.37 and Ab BasE inh 39*.
